{
  "source": "ChEMBL document CHEMBL5338759",
  "about": "“N-Phenyl-1-(phenylsulfonyl)-1H-1,2,4-triazol-3-amine as a New Class of HIV-1 Non-nucleoside Reverse Transcriptase Inhibitor” (J Med Chem, 2023)",
  "key": {"[1]": {"test_system": "Human immunodeficiency virus 1", "experiment": "Antiviral activity against HIV1 harboring L100I/K103N double mutant infected in human TZM-bl cells", "type": "functional, organism-based", "details": "Human immunodeficiency virus 1, TZM-bl; call rule not given here"}, "[2]": {"experiment": "Safety index, ratio of TC10 for neurotoxicity in mouse primary neurons assessed as loss of MAP-2 intensity to EC50 for antiviral activity against wild type HIV1 IIIB infected in human TZM-bl cells", "type": "toxicity, cell-based", "procedure,_shortened": "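Primary neuronal cultures from cortex/hippocampus of E16 CD1 mouse embryos (>95% neurons). Cells were then methanol:acetic acid-fixed and MAP-2 stained, and intensity was image-quantified. S-index = TC10/(100×EC50 vs HIV-1 IIIB in TZM-bl).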"}, "[3]": {"experiment": "Half life in BALB/c mouse plasma at 250 mg/kg, IG measured at 0.5 to 24 hrs by HPLC-MS analysis", "type": "ADME, organism-based", "details": "in vivo, po, time 0.5-24 hrs", "procedure,_shortened": "(§1)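 Mice averaging 20 g (24 animals) were fasted 1 h before and 1 h after dosing. They received 250 mg/kg as 0.5 ml suspension in 1% CMC, 0.05% Tween 80 by intragastric intubation. Blood and brain were taken after decapitation at 0.5, 1, 2, 3, 5, 8 and 24 h (3 per time point). Plasma was frozen at -20°C and brain at -120 °C. Quantification was by UPLC-HRMS (ESI+, EIC m/z 476.0691) against plasma-matrix standards. Parameters were derived by noncompartmental analysis; LLOQ 5 ng/ml, with values below it set to 2.5.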"}, "[4]": {"test_system": "Human immunodeficiency virus 1", "experiment": "Antiviral activity against wild type HIV1 IIIB infected in human TZM-bl cells", "type": "functional, organism-based", "details": "Human immunodeficiency virus 1, IIIB", "procedure,_shortened": "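TZM-bl cells (2x10⁵/mL) infected with HIV-1 IIIB grown in H9 cells, with 15 µg/mL DEAE-dextran; serial dilutions from 10 mM DMSO stocks, DMSO held constant (0.005% or 0.05%); 37°C, 5% CO₂, 48 hr; cells lysed, luciferase RLU read.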"}, "[5]": {"experiment": "AUC (0 to infinity) in BALB/c mouse brain at 250 mg/kg, IG measured at 0.5 to 24 hrs by HPLC-MS analysis", "type": "ADME, organism-based", "parameters": "time upper 24 hrs, time lower 0.5 hrs, dose 250 mg/kg, route ig", "details": "po", "procedure,_shortened": "as §1"}, "[6]": {"test_system": "Human immunodeficiency virus 1", "experiment": "Antiviral activity against HIV1 harboring Y181C mutant infected in human TZM-bl cells", "type": "functional, organism-based", "details": "Human immunodeficiency virus 1, TZM-bl", "procedure,_shortened": "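TZM-bl cells (2x10⁵/mL) were infected with mutant virus in the presence of 15 µg/mL DEAE-dextran. A17 (IIIB variant) was grown in H9 cells; the other mutants were NL4-3-based plasmids transfected into 293T cells, then expanded in H9 cells. Compounds were tested at 0.05–500 nM (DMSO constant within an assay) for 48 hr at 37°C. Read-out was luciferase RLU from lysed cells, with at least 6 replicates over multiple days.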"}, "[7]": {"experiment": "Subacute toxicity in BALB/c mouse assessed as body weight gain at 25 to 250 mg/kg, IG measured daily for 30 days", "type": "organism-based", "details": "in vivo, po, 720 h, dose 25-250 mg/kg, time 30 day", "procedure,_shortened": "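Male Balb/C mice (17 per group, initial weight 20.9 ± 0.8 g) were dosed intragastrically once daily for 30 days at 25 or 250 mg/kg. Doses were given as 2.5 or 25 mg/ml suspensions in 1% starch gel at 0.2 ml per 20 g; controls received starch gel alone. Weight, coat, mucous membranes and excretion were recorded throughout.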"}, "TZM": {"test_system": "TZM", "experiment": "Cytotoxicity against human TZM-bl cells assessed as reduction in viability incubated for 48 hrs by CellTiter-Blue cell viability assay"}, "[8]": {"experiment": "Tmax in BALB/c mouse plasma at 250 mg/kg, IG measured at 0.5 to 24 hrs by HPLC-MS analysis", "type": "ADME, organism-based", "details": "in vivo, po, time 0.5-24 hrs", "procedure,_shortened": "as §1"}, "[9]": {"experiment": "Selectivity ratio of IC50 for antiviral activity against wild type HIV1 IIIB infected in human TZM-bl cells to IC50 for antiviral activity against HIV1 harboring A17 mutant infected in human TZM-bl cells", "type": "toxicity, cell-based", "details": "human immunodeficiency virus 1", "procedure,_shortened": "(§2)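 TZM-bl cells (2x10⁵/mL) with 15 µg/mL DEAE-dextran were infected with HIV-1 IIIB, A17 (K103N/Y181C) IIIB variant, or NL4-3-based NNRTI-resistant mutants. Compound was present at 0.05–500 nM (DMSO held constant, 0.005% or 0.05%) for 48 hr at 37°C, 5% CO₂.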"}, "[10]": {"experiment": "Subacute toxicity in BALB/c mouse assessed as reduction in […] level at 25 to 250 mg/kg, IG measured daily for 30 days", "type": "organism-based", "details": "in vivo, po, 720 h, dose 25-250 mg/kg, time 30 day", "procedure,_shortened": "(§3)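 Dosing was daily intragastric 25 or 250 mg/kg in 1% starch gel (0.2 ml/20 g) for 30 days in male Balb/C mice, 17 per group, with starch gel controls. After the final dose, mice were fasted for 2 h with water available, then bled. Serum was clotted for 30 min at room temperature and centrifuged at 3500 rpm. Total protein, urea, creatinine, AST, ALT and alkaline phosphatase were assayed and compared by Mann-Whitney with Holm-Šídák, p < 0.05.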"}, "[11]": {"experiment": "Subacute toxicity in BALB/c mouse assessed as pathological change in kidney at 25 to 250 mg/kg, IG measured daily for 30 days by H and E staining based histological analysis", "type": "organism-based", "details": "in vivo, po, 720 h, dose 25-250 mg/kg, time 30 day", "procedure,_shortened": "(§4)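 Male Balb/C mice (17 per group) received 25 or 250 mg/kg intragastrically in 1% starch gel once daily for 30 days, against starch gel controls. Internal organs were examined macroscopically after the study. Sections were paraffin-embedded and stained with hematoxylin and eosin.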"}, "[12]": {"experiment": "Subacute toxicity in BALB/c mouse assessed as pathological change in liver at 25 to 250 mg/kg, IG measured daily for 30 days by H and E staining based histological analysis", "type": "organism-based", "details": "in vivo, po, 720 h, dose 25-250 mg/kg, time 30 day", "procedure,_shortened": "as §4"}, "[13]": {"experiment": "Subacute toxicity in BALB/c mouse assessed as effect on adrenal gland weight at 25 to 250 mg/kg, IG measured daily for 30 days", "type": "organism-based", "details": "in vivo, po, 720 h, dose 25-250 mg/kg, time 30 day"}, "[14]": {"experiment": "Subacute toxicity in BALB/c mouse assessed as reduction in total protein level at 25 to 250 mg/kg, IG measured daily for 30 days", "type": "organism-based", "details": "in vivo, po, 720 h, dose 25-250 mg/kg, time 30 day", "procedure,_shortened": "as §3"}, "[15]": {"experiment": "Selectivity index, ratio of CC50 for cytotoxicity against human TZM-bl cells assessed as reduction in cell viability by MTS assay to EC50 for antiviral activity against HIV1 harboring A17 mutant infected in human TZM-bl cells", "type": "toxicity, cell-based", "details": "read-out: Ratio CC50/EC50"}, "[16]": {"experiment": "Subacute toxicity in BALB/c mouse assessed as pathological change in heart at 25 to 250 mg/kg, IG measured daily for 30 days by H and E staining based histological analysis", "type": "organism-based", "details": "in vivo, po, 720 h, dose 25-250 mg/kg, time 30 day", "procedure,_shortened": "as §4"}, "[17]": {"experiment": "Tmax in BALB/c mouse brain at 250 mg/kg, IG measured at 0.5 to 24 hrs by HPLC-MS analysis", "type": "ADME, organism-based", "details": "po, time 0.5-24 hrs", "procedure,_shortened": "as §1"}, "[18]": {"experiment": "Subacute toxicity in BALB/c mouse assessed as effect on heart weight at 25 to 250 mg/kg, IG measured daily for 30 days", "type": "organism-based", "details": "in vivo, po, 720 h, dose 25-250 mg/kg, time 30 day"}, "[19]": {"experiment": "Subacute toxicity in BALB/c mouse assessed as effect on lung weight at 25 to 250 mg/kg, IG measured daily for 30 days", "type": "organism-based", "details": "in vivo, po, 720 h, dose 25-250 mg/kg, time 30 day"}, "[20]": {"experiment": "Selectivity ratio of IC50 for antiviral activity against wild type HIV1 IIIB infected in human TZM-bl cells to IC50 for antiviral activity against HIV1 harboring Y181C mutant infected in human TZM-bl cells", "type": "toxicity, cell-based", "details": "human immunodeficiency virus 1", "procedure,_shortened": "as §2"}, "[21]": {"experiment": "Subacute toxicity in BALB/c mouse assessed as reduction in aminotransferases level at 25 to 250 mg/kg, IG measured daily for 30 days", "type": "organism-based", "details": "in vivo, po, 720 h, dose 25-250 mg/kg, time 30 day", "procedure,_shortened": "as §3"}},
  "data": [
    {"smiles": "N#C/C=C/c1ccc2c(S(=O)(=O)n3nc(Nc4ccc(C#N)c(Cl)c4)nc3N)cccc2c1", "values": [
      {"measurement": "IC50", "setting": "[1]", "result": 1050, "unit": "nM"},
      {"measurement": "Ratio", "setting": "[2]", "result": "Not Active"},
      {"measurement": "t1/2", "setting": "[3]", "result": 7.7, "unit": "h"},
      {"measurement": "IC50", "setting": "[4]", "result": 0.24, "unit": "nM"},
      {"measurement": "AUC(0-inf)", "setting": "[5]", "result": 184, "unit": "µg·h/mL"},
      {"measurement": "IC50", "setting": "[6]", "result": 3.7, "unit": "nM"},
      {"measurement": "Activity", "setting": "[7]", "result": "Non-Toxic"},
      {"measurement": "CC50", "setting": "TZM", "result": 4800, "unit": "nM"},
      {"measurement": "Tmax", "setting": "[8]", "result": 0.7, "unit": "h"},
      {"measurement": "Ratio IC50", "setting": "[9]", "result": 5.6},
      {"measurement": "Activity", "setting": "[10]", "result": "Non-Toxic"},
      {"measurement": "Activity", "setting": "[11]", "result": "Non-Toxic"},
      {"measurement": "Activity", "setting": "[12]", "result": "Toxic"},
      {"measurement": "Activity", "setting": "[13]", "result": "Non-Toxic"},
      {"measurement": "Activity", "setting": "[14]", "result": "Non-Toxic"},
      {"measurement": "selectivity ratio", "setting": "[15]", "result": 1200},
      {"measurement": "Activity", "setting": "[16]", "result": "Non-Toxic"},
      {"measurement": "Tmax", "setting": "[17]", "result": 2, "unit": "h"},
      {"measurement": "Activity", "setting": "[18]", "result": "Non-Toxic"},
      {"measurement": "Activity", "setting": "[19]", "result": "Non-Toxic"},
      {"measurement": "Ratio IC50", "setting": "[20]", "result": 16},
      {"measurement": "Activity", "setting": "[21]", "result": "Toxic"}
    ]}
  ]
}
